Hits are enriched below; roughly 6.4% of the tested compounds scored in any of these assays.
H69AR growth 86K = proliferation blockers of H69AR lung cancer cells, primary screen, cell-based, human, 86K library. H69AR lung tumor viability, ATP luminescence, 72 h; hits give low values. viability, % at 10 µM. 85,000 tested, 6% active;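 active = viability at or below 40%; inactive = viability above 40%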;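 note: multidrug resistant small cell line overexpressing MRP-1 efflux transporter; 100% = mean luminescence of untreated control wells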
E coli WT exp = growth inhibitors of wild-type E. coli, primary screen, strain BW25113, expanded library, OD600; AID 710, 2007; 98,000 tested, 0.15% active; OD600 absorbance; growth inhibition, % at 100 µM;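 active = growth inhibition above about 50% at one test dose, limit read from the data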;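 note: growth measured after 20 h incubation at 37 °C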
Ecoli tolC = growth inhibitors of E. coli tolC mutant, primary screen, strain BW25113 ΔtolC::kan, 384-well. growth inhibition, % at 10 µM (by protocol). 65,000 tested, 2.2% active. OD615. AID 573, 2007;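 active = growth inhibition at or above a cutoff equal to the mean over every tested compound plus 3 SD, cut at about 60% in these data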;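 note: growth measured after 20 h incubation at 37 °C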
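Test system: E. coli BW25113 ΔtolC::kan bacteria | Medium: Kanamycin-containing LB broth (50 µg/mL) | Dosing: One dose of 10 µM final | Times: 20 h incubation with compound, 37 °C | Detection: Optical density read at 615 nm | Read-out basis: Percent growth inhibition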
Jurkat tox 60K = cytotoxicity toward Jurkat T cells, primary screen, cytotoxicity control, cell-based, Jurkat E6.1, 60K MLSMR library; Jurkat E6.1 viability, ATP luminescence, 48 h; AID 463, 2006; inhibition, % at 4 µM; 56,000 tested, 1.2% active;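 active = inhibition above the mean inhibition of all tested compounds plus 3 SD, cut at about 28% in these data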
Fibroblast inh = antiproliferative effect on LL 47 fibroblasts – human, LL 47 cells, CellTiter-Glo luminescence, primary screen. LL 47 human lung fibroblast viability, ATP luminescence; hits give low values. viability, % at 10 µM. 85,000 tested, 1.1% active. AID 719, 2007;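 active = viability at or below 50% in the single dose screen; inactive = viability above 50%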;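 note: compound exposure lasted 72 h before the ATP readout; 100% = median luminescence of untreated cell-only wells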
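Material: human lung fibroblast line LL 47, low passage; Evaluation: viability percentage against median untreated-cell control; Buffer or medium: 15% FBS in IMEM; Incubation: 72 h compound exposure at 37 °C after overnight plating; Dosing: 0.1% DMSO in all compound wells; Measured by: CellTiter-Glo luminescence.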
HUVEC inhibit = inhibitors of HUVEC proliferation, primary screen, cell-based, 384-well; CellTiter-Glo luminescence, 72 h; hits give low values; 86,000 tested, 1.1% active; viability, % at 10 µM (by protocol); AID 648, 2007;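 active = viability at or below 30%; inactive = viability above 30%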;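 note: 100% = median luminescence of DMSO-only cell control wells on each plate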
* = called active by the depositor; . = no result given.

SMILES | H69AR growth 86K | E coli WT exp | Ecoli tolC | Jurkat tox 60K | Fibroblast inh | HUVEC inhibit
CCCCNC(=O)c1onc(CSc2cccc(C)c2)c1C(=O)O | . | -19 | . | . | . | .
Cc1ccc(-c2nc3ncccc3o2)cc1NC(=O)COc1ccccc1 | 81 | -5 | . | . | 117 | 89
COCCn1c(SCC(=O)N2CCCc3ccccc32)nc2cccnc21 | 19* | 7 | -4 | -4 | 108 | 87
CCOc1c2ccc(C(=O)NCc3ccc(C)cc3)cc2nn1CCOC | . | 0 | . | . | . | .
Clc1ncnc2scc(C3COc4ccccc4O3)c12 (configuration not stated) | 7.0* | . | . | . | 80 | 62
Fc1ccc(Br)cc1C1C=C(c2ccc(Br)s2)Nc2ncnn21 (configuration not stated) | 29* | -13 | 69* | 1 | 56 | 52
C=CCn1c(SCc2c(F)cccc2Cl)nnc1-c1ccco1 | . | 8 | 43 | 4 | 96 | 98
CC(C)COC(=O)c1cc(=O)[nH]c2ccccc12 | 96 | 5 | 8 | -9 | 93 | 100
Cc1cccc(OCCN2CSC(=S)N(C)C2)c1 | 1.5* | 40 | 15 | . | 61 | 21*
CCOC(=O)Cc1csc(NC(=O)c2cc3c(s2)CCCC3)n1 | 67 | -5 | . | . | 97 | 85
Cc1nc2ncnn2c(N2CCN(c3cccc(C(F)(F)F)c3)CC2)c1C | 33* | 7 | 42 | 17 | 95 | 82
O=C(c1ccc(Cl)c(S(=O)(=O)NCc2ccco2)c1)N1CCN(c2ccc(F)cc2)CC1 | 68 | 2 | . | . | 96 | 102
CN(CCC(=O)Nc1ccc(Br)cc1)Cc1ccccc1 | 80 | 31 | . | . | 99 | 60
Cc1ccc(-c2nc3ncccc3o2)cc1NC(=O)c1cc2ccccc2o1 | 98 | -8 | 5 | 1 | 104 | 83
CCOC(=O)c1sc(NC(=O)c2noc3c2CCCC3)c(C(=O)OCC)c1C | . | . | -12 | -6 | . | .
Cc1nn(Cc2ccc(Cl)cc2)c(C)c1NC(=O)c1cc(-c2ccc3c(c2)OCO3)on1 | 81 | -1 | 11 | -5 | 105 | 49
CCCCc1c(O)nc(SCC(=O)N2CCOCC2)[nH]c1=O | 93 | 0 | -20 | . | 99 | 104
c1cncc(-c2nc3c4ccccc4nc(N4CCC(N5CCCCC5)CC4)n3n2)c1 | . | . | 0 | 1 | . | .
CCCCNC(=O)CSc1nnc(Cc2ccccc2)n1CC | 103 | . | . | . | 93 | 90
Cc1ccc(NC(=O)NC2CCN(S(=O)(=O)c3ccc(F)cc3)CC2)cc1 | 86 | . | . | . | 101 | 101
O=C1CCCCCN1Sc1ccccc1 | 3.0* | 1 | 7 | 12 | 79 | 69
CCCCn1nnnc1SCC(=O)NCc1ccco1 | 91 | 18 | . | . | 104 | 100
COc1ccc2nc(N3CCC(O)CC3)c(C#N)cc2c1 | 84 | 3 | 11 | -2 | 99 | 95
CCOc1ccc(-n2nc3ccc(NC(=O)c4ccc5c(c4)OCCO5)cc3n2)cc1 | 13* | . | . | . | 28* | 41
CN1CCN(c2ccccc2NC(=O)c2ccc(OCc3ccccc3)cc2)CC1 | . | 5 | 12 | -2 | 95 | 17*
SMILES | H69AR growth 86K | E coli WT exp | Ecoli tolC | Jurkat tox 60K | Fibroblast inh | HUVEC inhibit
COc1ccc2c(c1)CCc1c(C(=O)Nc3ccn(Cc4ccc(C)cc4)n3)noc1-2 | 10* | -9 | -11 | 5 | 93 | 38
O=S(=O)(/N=C(/Nc1ccccn1)c1ccccc1)c1ccccc1 | . | -5 | . | . | . | .
Cc1nn(-c2ccccc2)c(C)c1C(=O)OCC(=O)NC12CC3CC(CC(C3)C1)C2 | 29* | -7 | . | . | 99 | 91
COc1ccc(-c2cc(-c3c(O)c(OC)c4occc4c3OC)[nH]n2)cc1OC | 26* | 6 | 43 | 1 | 63 | 78
CC(C)Cn1c(N)c(C(=O)CSc2ccc3c(c2)OCCO3)c(=O)n(C)c1=O | 88 | -2 | -6 | 36* | 84 | 80
Cc1ccc(NC(=O)c2ccco2)cc1NC(=O)CSc1nnc(-c2cccs2)n1C | 91 | -10 | 3 | -4 | 105 | 94
C=CCSc1n[nH]c(-c2ccc(OCCCC)cc2)n1 | 66 | 0 | 86* | 2 | 94 | 79
O=C(/C=C/c1ccccc1)CC(O)(c1ccccc1)C(F)(F)C(F)F (configuration not stated) | 1.3* | -1 | . | . | 32* | 5.3*
COCCn1nnnc1CN1CCC(C)CC1 | 99 | . | . | . | . | 98
O=C(Nc1nc(-c2ccccn2)cs1)c1ccc(Br)s1 | 13* | 19 | . | . | 27* | 24*
CC(C)Cc1cc(C(=O)Nc2sc3c(c2C#N)CCCC3)no1 | 91 | -2 | 79* | 0 | 91 | 97
CCN1CCN(CC(=O)Nc2sc3c(c2C#N)CCC(C)C3)CC1 (configuration not stated) | 32* | 13 | -10 | -4 | 92 | 79
COC(=O)c1cc(NS(=O)(=O)c2ccc(NC(C)=O)cc2)cc(C(=O)OC)c1 | 85 | -1 | . | . | 99 | 93
Cc1ccc(C(C)C)c(OCCNC(=S)Nc2cccc3ccccc23)c1 | . | -4 | . | . | . | .
COc1ccc(-c2nc(N)nc(C)c2Oc2ccccc2Br)c(O)c1 | 23* | 5 | 35 | 11 | 75 | 80
Clc1cccc(Cl)c1-c1nnc2cccc(Cl)n12 | 94 | . | . | . | 93 | 93
CCOc1cc(-c2c(C)c(C)nc(N)c2C#N)ccc1O | 70 | -9 | 2 | 4 | 99 | 87
CCCCc1cc(=O)oc2cc(C)cc(OC(C)C(=O)O)c12 (configuration not stated) | 99 | -2 | 9 | 3 | 95 | 92
Cc1nn(-c2ccccn2)c(C)c1Oc1ccccc1O | 86 | 2 | 5 | -1 | 89 | 99
COc1ccc(-c2nnn(CC(=O)NC3CCCc4ccccc43)n2)cc1OC (configuration not stated) | 25* | . | 16 | . | 66 | 100
COc1ccc(CC(=S)N2CCOCC2)cc1 | . | 0 | . | . | . | .
Cc1cc(Cl)ccc1OCCCC(N)=O | 111 | 12 | 6 | -5 | 42* | 86
CC(=O)Nc1c(O)nc(SCC(=O)Nc2ccc(C(C)=O)cc2)[nH]c1=O | 94 | 4 | -10 | -9 | 92 | 108
C=C(C)CN1C(=O)C(O)(CC(=O)c2ccc3c(c2)OCCO3)c2ccccc21 (configuration not stated) | 39* | 3 | 16 | 6 | 103 | 93
Cc1nn(-c2ccccc2)c2c1C1(C(=O)N3c4c(cccc41)C(C)CC3(C)C)C(C#N)=C(N)O2 (configuration not stated) | 39* | 3 | . | . | 100 | 77
COc1ccc(-c2nnn(CC(=O)N3CCN(c4ccccc4OC)CC3)n2)cc1 | 67 | . | . | . | 97 | 98

Source: PubChem
